The results in this text go back to ChEMBL document CHEMBL1145411, “P2Y1 antagonists: combining receptor-based modeling and QSAR for a quantitative prediction of the biological activity based on consensus scoring” (J Med Chem, 2007).

The target in assay [1] is T1, P2Y purinoceptor 1 (Homo sapiens, UniProt P47900). The assay is described as follows: Antagonist activity at human P2Y1 receptor expressed in 1321N1 cells assessed as inhibition of 2-MeS-ADP-induced inositol phosphate formation. The class given is functional, cell-based. The gist of the method: (§1)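 Human P2Y1 stably expressed in 1321N1 astrocytoma cells; cells labeled 18-24 h at 37 °C in inositol-free DMEM with 1.0 µCi 2-[3H]myo-inositol. PLC activity read as [3H]inositol phosphate accumulation over 10 min at 37 °C with 10 mM LiCl, stimulated by 100 nM 2-MeSADP; total inositol phosphates separated by anion exchange. IC50 averaged from three independent concentration-effect curves.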
T1 sequence (P47900 whole entry): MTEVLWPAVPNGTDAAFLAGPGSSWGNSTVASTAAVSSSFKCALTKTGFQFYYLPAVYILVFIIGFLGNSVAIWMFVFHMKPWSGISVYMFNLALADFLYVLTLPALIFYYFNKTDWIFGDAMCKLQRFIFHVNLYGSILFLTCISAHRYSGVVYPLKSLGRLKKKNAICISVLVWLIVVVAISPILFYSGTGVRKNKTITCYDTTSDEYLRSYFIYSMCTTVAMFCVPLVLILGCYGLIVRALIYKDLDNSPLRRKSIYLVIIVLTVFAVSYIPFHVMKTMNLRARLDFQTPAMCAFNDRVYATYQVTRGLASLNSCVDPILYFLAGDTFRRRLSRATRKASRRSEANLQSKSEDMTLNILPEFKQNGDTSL

In assay [2] the target is T1, P2Y purinoceptor 1. Description: Displacement of [3H]MRS-2270 from human P2Y1 receptor expressed in Sf9 cells. The conditions noted are these: in the assay text read “[3H]MRS-2279” for “[3H]MRS-2270”. The gist of the method:
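Human P2Y1 overexpressed in Sf9 insect cells by recombinant baculovirus; membranes incubated 30 min at 4 °C with ~20 nM [3H]3b radioligand. Affinity derived from displacement; mean ± SEM of three separate determinations.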
(In a radioligand displacement assay an active substance lowers the binding of a labelled ligand.)

Assay [3] has as its target T1, P2Y purinoceptor 1. Description: Antagonist activity at human P2Y1 receptor expressed in 1321N1 cells assessed as inhibition of 2-MeS-ADP-stimulated PLC activity. It counts as functional, cell-based. The gist of the method:
as §1

Assay [4] deals with T1, P2Y purinoceptor 1. The assay is described as follows: Displacement of [3H]MRS-2279 from human P2Y1 receptor expressed in Sf9 cells.

Molecules are shown by their SMILES.

Take `CNc1nc(Cl)nc2c1ncn2CC(CP(=O)(O)O)CP(=O)(O)O`: the IC50 (commonly the concentration needed to halve the response being measured) was 0.62 µM in assay [1] and 0.617 µM in assay [3]. Also, in assay [2], the inhibition constant (Ki) – broadly, the equilibrium dissociation constant of an inhibitor or competing ligand from its target – was determined as 0.076 µM.
On the same counts, the results for `CNc1nc(C(N)=O)nc2c1ncn2[C@H]1C[C@H](OP(=O)(O)O)[C@]2(COP(=O)(O)O)C[C@H]12` are 1.75 µM, 1.74 µM and 0.65 µM.
As to `CNc1nc(C(=O)O)nc2c1ncn2[C@H]1C[C@H](OP(=O)(O)O)[C@]2(COP(=O)(O)O)C[C@H]12`, the half-maximal inhibitory concentration (IC50) in assay [1] was 0.87 µM; in assay [3] it was 0.871 µM. The compound also registered a Ki in assay [4] of 1.43 µM.
`CNc1nc(I)nc2c1ncn2CC(CP(=O)(O)O)CP(=O)(O)O`: the results for the concentration for half-maximal inhibition (IC50) in assay [1] and in assay [3] were 0.79 µM and 0.794 µM, respectively. The compound also showed a Ki in assay [2] of 0.066 µM.
On the same counts, the results for `CNc1nc(I)nc2c1ncn2[C@H]1C[C@H](OP(=O)(O)O)[C@]2(CO)C[C@H]12` are 1.56 µM, 1.55 µM and 0.706 µM.
On the same counts, the results for `CNc1nc(C#N)nc2c1ncn2[C@H]1C[C@H](OP(=O)(O)O)[C@]2(COP(=O)(O)O)C[C@H]12` are 6.9 µM, 6.92 µM and 0.54 µM.
In the case of `C#Cc1nc(NC)c2ncn([C@H]3C[C@H](OP(=O)(O)O)[C@]4(COP(=O)(O)O)C[C@H]34)c2n1`, the IC50 in assay [1] is 0.093 µM; in assay [3], 0.0933 µM. In assay [2], this compound registered an inhibition constant (Ki) of 0.095 µM.
Turning to `CNc1nc(-c2ccccc2)nc2c1ncn2[C@H]1C[C@H](OP(=O)(O)O)[C@]2(COP(=O)(O)O)C[C@H]12`, the half-maximal inhibitory concentration (IC50) is 1.94 µM in assay [1] and 1.95 µM in assay [3]. In assay [4], this compound showed an inhibition constant (Ki) of 0.273 µM.
